Assay [1] is described as follows: Inhibition of bovine thymus p56LCK. The arrangement: species or system Bos taurus. In outline: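 Partially purified p56lck from bovine thymus (through butyl-agarose step). Compounds were dissolved in DMSO, with 8% DMSO present in all assays. Emodin served as reference compound.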
The target of assay [2] is Protein kinase C (PKC). Kind of assay: Inhibition of rat brain PKC. In outline:
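Rat brain PKC, partially purified and mainly alpha/beta isoforms, acting on lysine-rich histone (30 μg). Partial activation by phosphatidylserine 8 μg/ml plus TPA 3 nM, no calcium, EGTA present, 20 mM Tris-Cl pH 7.4. Run 10 min at 30°, duplicates. Samples spotted on P81 paper, Cerenkov counted, no-enzyme blanks subtracted. IC50 from logarithmic interpolation over ten-fold dilutions, 0.16–160 μg/ml.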

Values after ≈ are worked out from the molar mass of the structure shown. Where only a bound is given, the exact number is not on record here.

Consider `OC[C@H]1O[C@@H](Oc2ccc(/C=C\c3cc(O)cc(O)c3)cc2)[C@H](O)[C@@H](O)[C@@H]1O`, for which the IC50 in assay [1] was over 8 ×10² ug/ml; in assay [2] it was 6 µg/mL (≈ 15.4 µM).
For `Oc1ccc(/C=C\c2cc(O)cc(O)c2)cc1` [CIS-RESVERATROL] the same measures were 5 ×10¹ ug/ml and 3 ×10¹ ug/ml.
On to `Cc1cc(O)c2c(c1)C(=O)c1cc(O)cc(O)c1C2=O` [EMODIN], for which the IC50 in assay [1] stood at 10 µg/mL (≈ 37 µM).
For the compound `OC[C@H]1O[C@@H](Oc2ccc(/C=C/c3cc(O)cc(O)c3)cc2)[C@H](O)[C@@H](O)[C@@H]1O` [GOB C], the IC50 stood at 2 ×10² ug/ml in assay [1] and 3 µg/mL (≈ 7.68 µM) in assay [2].
For `OC[C@H]1O[C@@H](Oc2cc(O)cc(/C=C/c3ccc(O)cc3)c2)[C@H](O)[C@@H](O)[C@@H]1O` [PICEID] the same measures were 2 ×10² ug/ml and 2 ×10² ug/ml.
For `Oc1ccc(/C=C/c2cc(O)cc(O)c2)cc1` [RESVERATROL] the same measures were 6 ×10¹ ug/ml and 4 ×10¹ ug/ml.
For the compound `CN1CCN(CCCN2c3ccccc3Sc3ccc(C(F)(F)F)cc32)CC1` [TRIFLUOPERAZINE], in assay [2], the IC50 is 30 µg/mL (≈ 73.6 µM).
Regarding `OC[C@H]1O[C@@H](Oc2cc(O)cc(/C=C\c3ccc(O)cc3)c2)[C@H](O)[C@@H](O)[C@@H]1O` [Z-PICEID], the IC50 came to 5 ×10² ug/ml in assay [1] and 2 ×10² ug/ml in assay [2].

The values above are taken from ChEMBL document CHEMBL1147385, “Kinase inhibitors from Polygonum cuspidatum” (J Nat Prod, 1993).
